Measurements from ChEMBL document CHEMBL4513216, “Probing the Open Global Health Chemical Diversity Library for Multistage-Active Starting Points for Next-Generation Antimalarials” (ACS Infect Dis, 2020).

Assay: Toxicity liver stage against HepG2, at 10uM
Assay type: cell-based
Design: test concentration 10 uM, cell line HepG2-A16-CD81EGFP
Details: human, HepG2-A16-CD81EGFP cells; read-out: INHIBITION
Method in brief: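 Uninfected HepG2-A16-CD81EGFP cells, 3 × 10^3 per well, 1536-well, plated on prespotted compound at 10 μM final, parasite-free screening media added to match infected plates; puromycin 10 μM positive, DMSO 0.5% negative; run in parallel with 48 h PbLuc assay at 37 °C, 5% CO2; viability by CellTiter-Glo luminescence, normalized to controls.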

| Structure (SMILES) | cytotoxicity at 10 µM [%] |
| --- | --- |
| Cn1ncc2c1C(COCC1CC1)CN(C(=O)Cc1ccsc1)C2 (stereo not given) | 10.1 |
| Cc1nc(CCNC2CCN(Cc3ccccc3)C2)sc1C (stereo not given) | 12.3 |
| CC(C)C(Sc1nnnn1C1CC1)C(=O)NCc1cccnc1 (stereo not given) | -0.267 |
| CN(C)Cc1nc(C(C)(C)NC(=O)C2CC(=O)N(CC3CC3)C2)no1 (stereo not given) | -5.9 |
| CCS(=O)(=O)CCN(CC1CCCO1)C1CCCC1 (stereo not given) | -3.52 |
| O=C(NCc1cccc(F)c1)c1cccc(C(=O)N2CCCC2)n1 | 5.79 |
| CC(=O)N[C@@H]1CN(Cc2ccccc2C(=O)O)C[C@H]1C(C)C | 3.15 |
| Cc1cc(C(=O)N2CCO[C@H]3[C@H](Oc4ccccn4)CC[C@@H]32)c(C)[nH]1 | -107 |
| CCSc1cc(C(=O)NCCNC(=O)Cc2ccccc2)ccn1 | -6.41 |
| CC(=O)c1ccc(C(=O)NCc2ccnc(N(C)C)n2)cc1 | 0.69 |
| CSCc1cccc(S(=O)(=O)Nc2cc(C)on2)c1 | 6.27 |
| Cc1ccc(-c2c[nH]c([C@@H]3COCCN3Cc3ncc[nH]3)n2)cc1 | 0.835 |
| Cc1csc(N2CCN(CC(=O)Nc3nncs3)CC2C)n1 (stereo not given) | -7.44 |
| CCOCC(O)CN1CCN(C(=O)Cc2ccc(C)nc2)CC1 (stereo not given) | -4.97 |
| Fc1cccc(CN2CCC[C@H](Cn3nnc(-c4ccccn4)n3)C2)c1 | 3.44 |
| COCC(=O)N1CCN(Cc2cc(-c3ccncc3)nn2C)CC1 | -4.17 |
| Cc1cc(C)c(CNC(=O)NCC(O)c2ccc(Cl)cc2)c(=O)[nH]1 (stereo not given) | -7.03 |
| CCN(Cc1ccc(C(C)C)cc1)C(=O)c1csc(CN(C)C)n1 | -3.84 |
| CCn1cc(CN2CCC(CN3CCCCC3)CC2)cc1C#N | -5.77 |
| Cc1nc(C(=O)N2CC(C)Sc3ccccc32)cs1 (stereo not given) | -3.71 |
| COc1cc(NC2CCCN(c3ncccc3C#N)C2)cc(OC)c1 (stereo not given) | -9.25 |
| CCCC(=O)N1CCCCC1c1nc(N(C)C)ncc1-c1cc(C)no1 (stereo not given) | 4.94 |

| Structure (SMILES) | cytotoxicity at 10 µM [%] |
| --- | --- |
| CSCC(=O)N1C[C@H](c2ccc(C)o2)[C@@H](N)C1 | 6.6 |
| O=C(NCc1cscn1)NC1CCN(c2ncccc2Cl)C1 (stereo not given) | -1.24 |
| CC1CCN(C(=O)NCC(=O)N(C)CC(F)(F)F)C1 (stereo not given) | 1.82 |
| COC(=O)[C@H](C)NC(=O)CSCc1nc2sc(C(C)C)cc2c(=O)[nH]1 | 2.87 |
| CC(C)N1CC(n2ccnc2-c2nccn2C)CC1=O (stereo not given) | -0.371 |
| N#Cc1ccc(CN2CCN(C(=O)c3cc(C4CC4)[nH]n3)CC2)cc1 | 18.9 |
| Cc1nc(N2CCN(C)CC2)ncc1C(=O)N1CCCCC1 | 0.305 |
| CC(=O)N1CCN2C(=O)N(Cc3ccc(F)cc3)C[C@H]2C1 | -4.26 |
| O=C(C1CCC2(CCN(Cc3cccnc3)CC2)CO1)N1CCCC1 (stereo not given) | -108 |
| O=C1CCc2cc(NC(=O)C3CCCN3c3nccs3)ccc2N1 (stereo not given) | -10.8 |
| CC(Cc1cn(CCc2n[nH]c(=O)[nH]2)nn1)c1ccccc1 (stereo not given) | -0.591 |
| CCOCc1cncc2c1CCN(S(=O)(=O)c1cccc(C)c1)C2 | 13.6 |
| Cc1c(F)cccc1CN1CCn2nc(CNC(=O)N(C)C)cc2C1 | -19.4 |
| CCN(c1ccccc1)S(=O)(=O)c1cc(C(=O)O)cc2c1CCC2 | 9.69 |
| CCN(Cc1ccoc1)C(=O)c1ccncc1O | 6.85 |
| O=C(N[C@@H]1CN(CCc2ccc(F)cc2)C[C@H]1O)c1cscn1 | -3.08 |
| COCc1nc(CN2CCOC(CN(C)c3cccnn3)C2)cs1 (stereo not given) | 1.55 |
| C1CC(NCC2CC2)CN(Cc2noc(C3CC3)n2)C1 (stereo not given) | -3.09 |
| O=C(NC[C@H]1OC[C@@H](NC2COC2)[C@@H]1O)c1ccccc1 | -1.05 |
| COCCN1CCN(Cc2ccncc2)[C@H]2CS(=O)(=O)C[C@H]21 | -10.2 |
| Cc1cccc(CN2CCC3(CCCN(C(=O)NC4CC4)C3)C2=O)n1 (stereo not given) | 12.2 |
| CC(C)n1ccnc1CN1CCCN(C(=O)CN(C)C2CC2)CC1 | -3.96 |

| Structure (SMILES) | cytotoxicity at 10 µM [%] |
| --- | --- |
| O=C(Nc1ccccc1)C1CN(CC2CCOCC2)CC12CCOCC2 (stereo not given) | 1.65 |
| Cc1cc(N2CCCC(N(C)C)C2)n2nccc2n1 (stereo not given) | -43.4 |
| CC1CCCN(C(=O)c2csc(S(N)(=O)=O)c2)CC1 (stereo not given) | 1.52 |
| COc1cc(F)ccc1N(C)Cc1ccncc1 | -3.64 |
| CCN1CC(C(=O)NC(C)(C)CNC(=O)OC(C)(C)C)CC1=O (stereo not given) | 7.79 |
| O=C(C1CC=CC1)N1CCc2c(COCc3ccncc3)cncc2C1 | -7.79 |
| Cc1nn(C)c(Cl)c1C1CCCN1CC(=O)Nc1cccnc1 (stereo not given) | -17.2 |
| CCOc1ncccc1NC(=O)N1CCCCCC1 | -6.36 |
| Cc1csc(NCC(=O)c2c[nH]c3ccccc23)n1 | 22.4 |
| CCN(C)C(=O)c1ncn2c(C3CCN(S(C)(=O)=O)CC3)ccnc12 | -3.68 |
| COCCNc1nc2c(c(NCCc3cccs3)n1)CCNCC2 | 3.96 |
| O=C(NC[C@H]1OC[C@@H](NC2CCCCC2)[C@@H]1O)c1cccs1 | -2.36 |
| N#Cc1ccc(S(=O)(=O)NC(=O)c2csc(-c3ccco3)n2)cc1 | -8.17 |
| CN(C)S(=O)(=O)N1CCC2(CC1)CC(Oc1ccccn1)CO2 (stereo not given) | -133 |
| O=C(c1cccc2c1OCCO2)N1CCCC1c1noc(C2CC2)n1 (stereo not given) | -14.5 |
| Cc1nnc(N2CCCC3(CN(Cc4cnn(C)c4)CCO3)C2)o1 (stereo not given) | 4.12 |
| CCOC(=O)C1CCN(C(=O)c2cc(F)ccc2-n2cnnn2)CC1 | -0.121 |
| O=C(Cc1ccc(O)c(F)c1)N1CCN(CC2CC2)[C@@H]2CS(=O)(=O)C[C@@H]21 | -2.06 |
| CCC[C@H]1CN(Cc2cc(C#N)n(C)c2C)C[C@@H]1N(C)C | -152 |
| O=C(NC1CCCC1)N1CC[C@H]2[C@H]1CCN2c1nncs1 | -7.73 |
| CCc1ncncc1C(=O)NCCN1CCC(C)CC1 | -15.6 |
| CC(C)n1c(=O)c2ccccc2n(CCN2CCCCC2)c1=O | -16.6 |

| Structure (SMILES) | cytotoxicity at 10 µM [%] |
| --- | --- |
| Cc1oc(C(C)C)cc1C(=O)N1C[C@@H]2CC[C@H]1CN(S(=O)(=O)N(C)C)C2 | -127 |
| CC(C)(N)c1cn(C2CCN(C3CCSCC3)CC2)nn1 | -10.7 |
| Cc1csc(CN2CCC[C@]3(C[C@H](Oc4ccccn4)CO3)C2)n1 | -14 |
| O=C(NCC(O)c1ccc(F)c(F)c1)c1cccnc1O (stereo not given) | -13.6 |
| Cc1cc(C(F)(F)F)cc(N2CCN(Cc3ccccc3)CC(O)C2)n1 (stereo not given) | 0.165 |
| C[C@@H]1CN(C(=O)C2CCS(=O)(=O)CC2)CC[C@@]1(O)C1CCOCC1 | -9.34 |
| CCn1cnnc1CNC(=O)N(C)Cc1cccc(OC(F)F)c1 | -3.73 |
| Cc1cc(C)c2[nH]c(C(=O)NCCN3CCOC3=O)c(C)c2c1 | -0.2 |
| COC(=O)N1CCC(NC2CCSCC2)C1 (stereo not given) | -8.23 |
| CNC(=O)N1CC[C@@H]2CN(Cc3cccnc3)S(=O)(=O)[C@@H]2CC1 | 4.4 |
| Cc1ccn(-c2ccccc2NCc2cccnc2C)n1 | 1.34 |
| Cn1c(=NC(=O)CSCC(=O)Nc2nccs2)sc2ccccc21 | -1.81 |
| Cc1csc(CCCNC(=O)[C@H]2CNC[C@@H](C(=O)N3CCCC3)C2)n1 | -15.9 |
| O=C(Cc1ccsc1)N1C[C@@H]2OCCN(CC3CC3)[C@@H]2C1 | 10.1 |
| O=C(C1CCOC1)N1CCc2ncnc(NC3CCC3)c2CC1 (stereo not given) | -151 |
| O=C(N[C@@H]1CCC[C@@H](n2ccnc2)[C@@H]1O)c1ccc2c(c1)CCCC2 | -11.3 |
| CC(=O)NC1CCN(c2cnc(C3CCNCC3)cn2)CC1 | 8 |
| Cc1cncc(C(=O)N2Cc3ccccc3C3(CCN(C)CC3)C2)c1 | 4.37 |
| CSc1ccc(C(=O)C2CCCN(C(=O)CCn3cnnn3)C2)cc1 (stereo not given) | 6.03 |
| CC(Oc1ccccc1C(F)(F)F)C(=O)NCCNC(=O)C1CC1 (stereo not given) | 6.91 |
| Cc1nn(C)cc1-c1cc(C(F)F)n2nc(CCC(=O)O)nc2n1 | -5.44 |
| COC(=O)C1CN(Cc2ccn(-c3ccc(F)cc3)n2)CCO1 (stereo not given) | -8.51 |

| Structure (SMILES) | cytotoxicity at 10 µM [%] |
| --- | --- |
| COCc1nc(C(=O)OCC2CCN(c3ccccc3)C2)cs1 (stereo not given) | -1.31 |
| Cc1csc(CCNc2ccc(C#N)cn2)n1 | 0.738 |
| Cc1csc2c(N3CCC(Cn4cc(C(C)(C)O)nn4)CC3)ncnc12 | 29.9 |
| CN1CCC/C1=N\S(=O)(=O)c1ccc(NC(=O)c2ccsc2)cc1 | 6.49 |
| COCCOCCNS(=O)(=O)C1CS(=O)(=O)c2ccccc21 (stereo not given) | -15.3 |
| CCN(Cc1cccc(F)c1)c1ccc2nnnn2n1 | 15.4 |
| COc1cc(CNCCc2cnn(C)c2)cc2c1OCCO2 | -4.82 |
| COc1c(C2CCCN2C(=O)c2ccc(C(N)=O)s2)c(C)nn1C (stereo not given) | 0.00973 |
| CCn1cc(NC(=O)C2CCN(Cc3noc(C4CC4)n3)CC2)cn1 | -1.41 |
| CN(C)CCN1CCC(NC2CSCCc3ccccc32)CC1 (stereo not given) | -8.77 |
| C[C@H](c1ccc(Cl)cc1)n1c(C2CC2)n[nH]c1=O | 9.33 |
| C=C(C)COc1cccc(CN(C)C(C)c2nccs2)c1 (stereo not given) | -49.2 |
| CN(Cc1ccccc1)C(=O)CCNc1ncccc1C#N | 4.55 |
| COCC1COCCC12CCN(C(=O)CCc1ccccc1)CC2 (stereo not given) | -9.8 |
| CN(C)C(=O)N1CCC2(CC(=O)N(c3cccc(C#N)c3)C2)C1 (stereo not given) | 3.33 |
| COC(=O)CN(Cc1ccccc1C)C(=O)COCC1CC1 | 6.87 |
| COC(C)(C)CC(C)NC(=O)NC1CCN(Cc2ccccn2)CC1 (stereo not given) | 4.83 |
| CCOc1ncccc1NC(=O)c1cc(C)c(C)s1 | -2.96 |
| COc1ccc(Oc2cccnc2)cc1CN1CCCC1 | 2.67 |
| CC(C)N1CCC(CNC(=O)CCc2cc(F)ccc2F)C1 (stereo not given) | -5.38 |
| COc1ccc(-c2noc(CN3CC(n4cccn4)C3)n2)c(OC)c1 | -11.2 |
| CC(C)S(=O)(=O)NCC1CCCN(C(=O)c2cccnc2)C1 (stereo not given) | -7.16 |
